Measurements from paper PMC10646973 (Biochemistry, 2023).

Columns and labels:
PNMT = details: read-out: apparent IC50; cited from earlier work
[1] = system: protein arginine and protein lysine methyltransferases (PRMTs and PKMTs) in HT-29 colorectal cells; assay: Protein methylation marks; assay type: cell-based; details: HT-29 cells, 6 days, positive control
How it was run: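 HT-29 colorectal cells were exposed to the test compound for 6 days. Soluble protein was then extracted and immunoblotted for symmetric dimethylarginine, asymmetric dimethylarginine and trimethyl-lysine marks. The SDMA positive control was a PRMT5-specific inhibitor, and the ADMA positive control was a type I PRMT (PRMT1/4) inhibitor.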

NC(=O)c1cccc(C#CCN(CC[C@H](N)C(=O)O)C[C@H]2O[C@@H](n3cnc4c(N)ncnc43)[C@H](O)[C@@H]2O)c1 [LL320]
IC50 (PNMT): > 100 µM

CC(C)Oc1ccc(-c2c[nH]cc2CN(C)CCN)cc1 [MS023, reference compound]
ADMA (Western blot) [1]: no evidence of ADMA

CC(=O)N1CCC(Nc2cc(C(=O)NC[C@H](O)CN3CCc4ccccc4C3)ncn2)CC1 [GSK3326595, reference compound]
SDMA (Western blot) [1]: no band corresponding to SDMA
